Among the data in ChEMBL document CHEMBL1145300, “Design, synthesis, and anti-inflammatory activity both in vitro and in vivo of new betulinic acid analogues having an enone functionality in ring A” (Bioorg Med Chem Lett, 2006) are IC50 and Activity values, retold here.

Active and inactive are the calls of the source. The rule behind the calls is not given here.

The first experiment concerns RAW. The experiment is described as follows: Inhibition of nitric oxide production in IFN-gamma stimulated RAW 264.7 cells. Format: functional, cell-based. The note with it: Mus musculus.
As a reminder, the IC50 is the concentration at which inhibition is half-maximal. Read a high IC50 as a need for much substance. `C=C(C)[C@@H]1CC[C@]2(C(=O)OC)CC[C@]3(C)C(CC[C@@H]4[C@@]5(C)C=C(C(=O)OC)C(=O)C(C)(C)[C@@H]5CC[C@]43C)[C@@H]12` (stereo partly drawn) had an IC50 of 600 nM.

`C=C(CF)[C@@H]1CC[C@]2(C(=O)OC)CC[C@]3(C)C(CC[C@@H]4[C@@]5(C)C=C(C(=O)OC)C(=O)C(C)(C)[C@@H]5CC[C@]43C)[C@@H]12` (stereo partly drawn) yielded an IC50 of 300 nM.

In turn, `C=C(C)[C@@H]1CC[C@]2(C(=O)n3ccnc3)CC[C@]3(C)C(CC[C@@H]4[C@@]5(C)C=C(C#N)C(=O)C(C)(C)[C@@H]5CC[C@]43C)[C@@H]12` (stereo partly drawn) showed a half-maximal inhibitory concentration (IC50) of 30 nM.

In turn, `C=C(CO)[C@@H]1CC[C@]2(C(=O)OC)CC[C@]3(C)C(CC[C@@H]4[C@@]5(C)C=C(C(=O)OC)C(=O)C(C)(C)[C@@H]5CC[C@]43C)[C@@H]12` (stereo partly drawn) showed an IC50 of 1000 nM.

In the case of `C=C(C)[C@@H]1CC[C@]2(C(=O)NC)CC[C@]3(C)C(CC[C@@H]4[C@@]5(C)C=C(C#N)C(=O)C(C)(C)[C@@H]5CC[C@]43C)[C@@H]12` (stereo partly drawn), half-maximal inhibition (IC50) required 50 nM.

Regarding `C=C(C)[C@@H]1CC[C@]2(C(=O)O)CC[C@]3(C)[C@H](CC[C@@H]4[C@@]5(C)CC[C@H](O)C(C)(C)[C@@H]5CC[C@]43C)[C@@H]12`, the result was inactive.

Take `C=C(C)[C@@H]1CC[C@]2(C(=O)OC)CC[C@]3(C)C(CC[C@@H]4[C@@]5(C)C=C(C(=O)O)C(=O)C(C)(C)[C@@H]5CC[C@]43C)[C@@H]12` (stereo partly drawn): inhibition was half-maximal at 300 nM (IC50).

On to `C=C(C)[C@@H]1CC[C@]2(C(=O)O)CC[C@]3(C)C(CC[C@@H]4[C@@]5(C)C=C(C#N)C(=O)C(C)(C)[C@@H]5CC[C@]43C)[C@@H]12` (stereo partly drawn), for which the midpoint of inhibition, the IC50, lay at 200 nM.

Turning to `C=C(CO)[C@@H]1CC[C@]2(C(=O)OC)CC[C@]3(C)C(CC[C@@H]4[C@@]5(C)C=C(C(=O)O)C(=O)C(C)(C)[C@@H]5CC[C@]43C)[C@@H]12` (stereo partly drawn), it took 900 nM to reach half-maximal inhibition (IC50).

As to `C=C(C)[C@@H]1CC[C@]2(C(=O)OC)CC[C@]3(C)C(CC[C@@H]4[C@@]5(C)C=C(C#N)C(=O)C(C)(C)[C@@H]5CC[C@]43C)[C@@H]12` (stereo partly drawn), half-maximal inhibition (IC50) required 30 nM.

Take `C=C(C)[C@@H]1CC[C@]2(C(=O)n3ccnc3C)CC[C@]3(C)C(CC[C@@H]4[C@@]5(C)C=C(C#N)C(=O)C(C)(C)[C@@H]5CC[C@]43C)[C@@H]12` (stereo partly drawn): the IC50 worked out at 50 nM.

For `C=C(C)[C@@H]1CC[C@]2(C(=O)OCC)CC[C@]3(C)C(CC[C@@H]4[C@@]5(C)C=C(C#N)C(=O)C(C)(C)[C@@H]5CC[C@]43C)[C@@H]12` (stereo partly drawn), the IC50 amounted to 20 nM.

Take `C=C(CF)[C@@H]1CC[C@]2(C(=O)OC)CC[C@]3(C)C(CC[C@@H]4[C@@]5(C)C=C(C(=O)O)C(=O)C(C)(C)[C@@H]5CC[C@]43C)[C@@H]12` (stereo partly drawn): the IC50 was 300 nM.

Compound `C=C(C)[C@@H]1CC[C@]2(C(=O)N(C)C)CC[C@]3(C)C(CC[C@@H]4[C@@]5(C)C=C(C#N)C(=O)C(C)(C)[C@@H]5CC[C@]43C)[C@@H]12` (stereo partly drawn) had an IC50 of 30 nM.

As for `C=C(C)[C@@H]1CC[C@]2(C(N)=O)CC[C@]3(C)C(CC[C@@H]4[C@@]5(C)C=C(C#N)C(=O)C(C)(C)[C@@H]5CC[C@]43C)[C@@H]12` (stereo partly drawn), half-maximal inhibition (IC50) was put at 30 nM.

In turn, `C=C(C)[C@@H]1CC[C@]2(C(=O)n3ccnc3CC)CC[C@]3(C)C(CC[C@@H]4[C@@]5(C)C=C(C#N)C(=O)C(C)(C)[C@@H]5CC[C@]43C)[C@@H]12` (stereo partly drawn) displayed a half-inhibitory concentration (IC50) of 30 nM.

A further experiment concerns the target T1, Heme oxygenase 1 (Mus musculus) (UniProt P14901).
T1 sequence (whole entry): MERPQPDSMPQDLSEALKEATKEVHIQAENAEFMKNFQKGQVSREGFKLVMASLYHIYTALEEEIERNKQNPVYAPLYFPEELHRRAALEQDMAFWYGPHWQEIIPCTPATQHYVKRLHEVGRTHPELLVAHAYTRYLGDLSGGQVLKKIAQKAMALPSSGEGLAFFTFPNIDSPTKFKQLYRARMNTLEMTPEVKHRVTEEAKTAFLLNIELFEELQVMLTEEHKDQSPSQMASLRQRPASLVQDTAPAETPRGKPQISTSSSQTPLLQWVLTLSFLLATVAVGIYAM
Put plainly: Induction of liver HO1 in CD1 mouse at 2 uM, po after 6 hrs. Format: organism-based.
Conditions: not given
An outline of the steps: (§1)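 Male CD-1 mice, 3 per group, were given a single oral gavage of 2 μmole triterpenoid in DMSO. The read-out was heme oxygenase-1 (HO-1) induction in the liver.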
With `C=C(C)[C@@H]1CC[C@]2(C(=O)n3ccnc3)CC[C@]3(C)C(CC[C@@H]4[C@@]5(C)C=C(C#N)C(=O)C(C)(C)[C@@H]5CC[C@]43C)[C@@H]12` (stereo partly drawn), the outcome was Active.

A further experiment deals with Mus musculus. Put plainly: Antiinflammatory activity in CD1 mouse at 2 uM, po. The experiment is classed as functional, organism-based.
Conditions: not given
An outline of the steps: as §1
As for `C=C(C)[C@@H]1CC[C@]2(C(=O)n3ccnc3)CC[C@]3(C)C(CC[C@@H]4[C@@]5(C)C=C(C#N)C(=O)C(C)(C)[C@@H]5CC[C@]43C)[C@@H]12` (stereo partly drawn), the outcome was Active.
